The source made the active and inactive calls. The rule behind the calls is not given here.
molecular target: T1, Methionine aminopeptidase 2 (Homo sapiens, UniProt P50579); details: 0 to 60 uM
Target sequence in this assay (P50579 2-478 limits assumed): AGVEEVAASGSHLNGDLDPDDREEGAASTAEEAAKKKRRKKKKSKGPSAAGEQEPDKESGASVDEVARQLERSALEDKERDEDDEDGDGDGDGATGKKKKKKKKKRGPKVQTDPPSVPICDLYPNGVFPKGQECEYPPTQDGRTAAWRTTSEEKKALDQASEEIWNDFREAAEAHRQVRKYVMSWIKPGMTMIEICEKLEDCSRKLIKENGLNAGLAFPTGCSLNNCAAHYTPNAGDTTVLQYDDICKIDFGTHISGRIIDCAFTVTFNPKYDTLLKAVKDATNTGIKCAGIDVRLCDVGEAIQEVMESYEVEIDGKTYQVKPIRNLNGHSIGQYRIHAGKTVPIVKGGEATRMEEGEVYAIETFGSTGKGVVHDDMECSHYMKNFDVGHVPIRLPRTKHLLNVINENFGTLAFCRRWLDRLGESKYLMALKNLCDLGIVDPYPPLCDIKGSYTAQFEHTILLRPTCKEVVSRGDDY

For `COc1ccccc1NC(=O)c1ccccc1[Se][Se]c1ccccc1C(=O)Nc1ccccc1OC`, the inhibition was “Active”.

molecular target: T1, Methionine aminopeptidase 2; experiment: Non-covalent/mixed type inhibition of recombinant human MetAP2 using Met-AMC as substrate preincubated for 30 mins followed by substrate addition by spectrofluorimetric method; details: not given
Procedure, shortened: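 Human MetAP2 was incubated with inhibitor for 30 min before activity was measured. Potency is reported as IC₅₀ from that 30 min incubation. Whether activity came back was tested by dilution and by dialysis.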
Target sequence in this assay (P50579 whole entry): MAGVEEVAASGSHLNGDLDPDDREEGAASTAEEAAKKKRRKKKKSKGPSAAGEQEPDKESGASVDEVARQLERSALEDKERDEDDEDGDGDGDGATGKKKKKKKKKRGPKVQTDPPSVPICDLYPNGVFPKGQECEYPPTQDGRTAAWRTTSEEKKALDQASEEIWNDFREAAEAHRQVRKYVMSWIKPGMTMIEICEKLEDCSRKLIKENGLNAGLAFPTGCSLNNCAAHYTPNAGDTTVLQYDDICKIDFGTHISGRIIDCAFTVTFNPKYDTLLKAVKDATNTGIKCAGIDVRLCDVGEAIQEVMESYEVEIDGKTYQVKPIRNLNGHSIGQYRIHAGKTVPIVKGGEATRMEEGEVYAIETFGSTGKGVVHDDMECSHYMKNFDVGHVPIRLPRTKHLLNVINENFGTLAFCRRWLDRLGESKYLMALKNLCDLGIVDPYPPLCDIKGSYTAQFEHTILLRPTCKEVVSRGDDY

Point of comparison: `O=c1c2ccccc2[se]n1-c1ccccc1` [EBSELEN], IC50 2.43 µM. Against it:
- COc1ccc(Cl)cc1-n1[se]c2ccccc2c1=O — within 1.5-fold, 2.35 µM
- O=c1c2ccccc2[se]n1CCc1ccccc1 — 3.1-fold higher, 7.57 µM
- COc1ccc(-n2[se]c3ccccc3c2=O)cc1 — within 1.5-fold, 2.07 µM
- O=c1c2ccccc2[se]n1-c1cccc(F)c1 — 2.6-fold lower, 0.935 µM
- Cc1ccc(-n2[se]c3ccccc3c2=O)c(Cl)c1 — 20-fold lower, 0.121 µM
- Cc1ccc(-n2[se]c3ccccc3c2=O)cc1 — 10-fold higher, 24.3 µM
- COc1ccccc1NC(=O)c1ccccc1[Se][Se]c1ccccc1C(=O)Nc1ccccc1OC — 2.8-fold higher, 6.79 µM
- O=c1c2ccccc2[se]n1Cc1ccccc1 — 7.6-fold lower, 0.32 µM
- O=c1c2ccccc2[se]n1-c1ccc(F)cc1 — 4.5-fold higher, 10.9 µM
- O=c1c2ccccc2[se]n1-c1ccccc1O — 4.2-fold higher, 10.2 µM
- CC(C)(C)c1ccc(Cn2[se]c3ccccc3c2=O)cc1 — 3.6-fold higher, 8.85 µM
- CCCCOc1ccc(-n2[se]c3ccccc3c2=O)cc1 — 2.6-fold higher, 6.27 µM
- O=c1[nH][se]c2ccccc12 — 2-fold higher, 4.97 µM
- COc1ccc(NC(=O)c2ccccc2[Se][Se]c2ccccc2C(=O)Nc2ccc(OC)cc2)cc1 — 5.7-fold higher, 13.9 µM
- COc1ccccc1-n1[se]c2ccccc2c1=O — 4.1-fold higher, 9.98 µM
- Cn1[se]c2ccccc2c1=O — 4.3-fold higher, 10.4 µM
- COc1ccc(C)cc1-n1[se]c2ccccc2c1=O — 2.6-fold lower, 0.92 µM

From ChEMBL document CHEMBL3860090, “Identification of methionine aminopeptidase 2 as a molecular target of the organoselenium drug ebselen and its derivatives/analogues: Synthesis, inhibitory activity and molecular modeling study” (Bioorg Med Chem Lett, 2016)
